Active and inactive are the calls of the source. Rule as the data show it, unless noted: active = inhibition above about 30%; inactive = the rest. Peptide text beside a SMILES is read from it. * marks the point of attachment. Boc = CC(C)(C)OC(=O)*
Legend:
[1] = reduced viability of SK-BR-3 breast cancer cells – cell-based, 24 h, human, pilot screen (AID 572;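 active = viability at or below 10% of carrier control in both of two separate runs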;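 also: compound exposure lasted between 18 and 24 h rather than exactly 24 h; 100% = carrier-treated control wells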); conditions: SK-BR-3 viability, CellTiter-Glo luminescence, at 10 µM, stronger effect = lower value
[2] = HUVEC growth inhibition – cell-based, human, primary screen (AID 575;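 active = viability at or below 30% in both replicate assays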;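 also: 100% = median of untreated cell wells with 0.1% DMSO on each plate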); conditions: HUVEC proliferation, CellTiter-Glo luminescence, 72 h; at 10 µM; stronger effect = lower value
In short: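 Test system – primary HUVEC, no more than 12 passages · Dosing – one dose, 10 µM final, 0.1% DMSO · Times – 72 h treatment at 37 °C · Measured by – ATP-based CellTiter-Glo luminescent read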

[3] = H69AR cell proliferation blockers – human, duplicate replicates, primary screen (AID 580;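 active = viability at or under a set limit in both replicates, limit being median viability minus 3 SD, cut at about 48% in these data, passing the limit was not always enough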;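 also: 100% = mean luminescence of untreated wells and 0% = no signal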); conditions: H69AR lung tumor cells viability, ATP luminescence, 72 h; at 10 µM; stronger effect = lower value
[4] = MRP1 drug-resistance reversers in H69AR cells – cell-based, doxorubicin co-treatment, pilot screen (AID 601;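 active = viability loss from added drug above about 55%, and viability with drug at most 40%, in both replicates, limit read from the data, passing the limit was not always enough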); conditions: CellTiter-Glo, 72 h, at 10 µM; for differential viability (reversal): stronger effect = higher value
[5] = yeast transport mutant growth inhibition pilot in 384-well plates, post-Golgi transport modulator project (AID 636; in the data active = inhibition above about 31%); conditions: absorbance 615 nm, about 18 h, stronger effect = higher value
[6] = growth suppression of yeast trafficking mutant, preliminary HTS, modulators of trafficking downstream of Golgi apparatus project, 1536-format plate, OD 615 nm (AID 637); conditions: yeast transport mutant growth, absorbance 615 nm, 18 h; stronger effect = higher value
[7] = H69AR cells + 2 uM doxorubicin, measured here: viability with 2 uM doxorubicin, stronger effect = lower value
[8] = H69AR cells, compound alone cytotoxicity

Structure (SMILES) | viability [1] | viability [2] | viability [3] | differential viability (reversal) ([4]; H69AR cells + 2 uM doxorubicin) | viability [4, 7] [%] | viability [4, 8] [%] | inhibition [5] | inhibition [6]
Cc1ccc(S(=O)(=O)N2CCCN(S(=O)(=O)C3CCS(=O)(=O)C3)CC2)cc1 (stereo not drawn) | 124% (inactive) | 101% (inactive) | 99.1% (inactive) | 8.77% (inactive) | 90.4 | 99.1 | -7.2% (inactive) | 1.09% (inactive)
CC(O)c1cc2c(cc1NC(=O)c1cnn3c1NC(c1ccco1)CC3C(F)(F)F)OCO2 (stereo not drawn) | 93% (inactive) | 97.2% (inactive) | 86.3% (inactive) | 0.405% (inactive) | 85.9 | 86.3 | 0.65% (inactive) | -1.97% (inactive)
CC(=O)Nc1nc2c(c3c1c(=O)oc1ccccc13)CC(C)CC2 (stereo not drawn) | 123% (inactive) | 85.1% (inactive) | 92.1% (inactive) | 4.96% (inactive) | 87.1 | 92.1 | -1.04% (inactive) | -2.79% (inactive)
O=C(CN(Cc1ccc(F)cc1)C(=O)c1ccco1)NCc1ccc(F)cc1 | 104% (inactive) | 112% (inactive) | 94.1% (inactive) | 18.5% (inactive) | 75.6 | 94.1 | -8% (inactive) | -6.91% (inactive)
CN(C)c1nc(OCCOC(=O)Nc2ccc(Cl)cc2Cl)nc(N(C)C)n1 | 70% (inactive) | 103% (inactive) | 96.3% (inactive) | 16.4% (inactive) | 79.9 | 96.3 | -5.21% (inactive) | 2.91% (inactive)
CC(C)(C)NCC(O)c1cc(O)cc(O)c1 (stereo not drawn) | 127% (inactive) | 109% (inactive) | 98.9% (inactive) | 7.49% (inactive) | 91.4 | 98.9 | -2.73% (inactive) | 2.5% (inactive)
N[C@@H](Cc1ccc(O)c(I)c1)C(=O)O | 87% (inactive) | 87.5% (inactive) | 105% (inactive) | 15.7% (inactive) | 89.3 | 105 | -4.81% (inactive) | -1.33% (inactive)
CCOC(=O)N(C)c1ccc(C(O)(C(F)(F)F)C(F)(F)F)cc1 | 92% (inactive) | 91.7% (inactive) | 102% (inactive) | 5.16% (inactive) | 97.1 | 102 | 1.76% (inactive) | -6.55% (inactive)
O=C1CC(c2ccccc2)Cc2nc(N3CCc4ccccc43)ncc21 (stereo not drawn) | 79% (inactive) | 108% (inactive) | 76.5% (inactive) | 12% (inactive) | 64.6 | 76.5 | -6.89% (inactive) | 1.82% (inactive)
Cc1ccc(C)c(N(CC(=O)NC2CCCC2)C(=O)CCCC(=O)Nc2ccccn2)c1 | 99% (inactive) | 81.6% (inactive) | 102% (inactive) | 13.7% (inactive) | 87.8 | 102 | -1.82% (inactive) | -2.95% (inactive)
CCC(c1nnc(SCC(=O)Nc2ccc(C(=O)Nc3ccccc3OC)cc2)o1)N(C)C (stereo not drawn) | 65% (inactive) | 96.7% (inactive) | 107% (inactive) | 7.67% (inactive) | 99 | 107 | -6.3% (inactive) | -2.18% (inactive)
CCC(CCC(=O)Nc1cccc(C(=O)O)c1)C(=O)O (stereo not drawn) | 62% (inactive) | 107% (inactive) | 103% (inactive) | 2.19% (inactive) | 101 | 103 | -0.82% (inactive) | 2.36% (inactive)
O=C1C(CCS(=O)c2ccccc2)C(=O)N(c2ccccc2)N1c1ccccc1 (stereo not drawn) | 112% (inactive) | 84.5% (inactive) | 96.6% (inactive) | 7.85% (inactive) | 88.7 | 96.6 | 0.65% (inactive) | 10.7% (inactive)
O=C(O)c1ccc(C2SCC(=O)N2Cc2ccccc2)cc1 (stereo not drawn) | 95% (inactive) | 109% (inactive) | 96.9% (inactive) | 1.26% (inactive) | 95.6 | 96.9 | -1.07% (inactive) | 0% (inactive)
Cc1ccc(-c2nnc(SCC(=O)N3c4ccccc4NC(=O)C3(C)C)n2N)cc1 | 65% (inactive) | 105% (inactive) | 98% (inactive) | 6.49% (inactive) | 91.5 | 98 | -3.38% (inactive) | 0.36% (inactive)
Cc1ccccc1Nc1nc(N)nc(CSCc2c(C)noc2C)n1 | 88% (inactive) | 101% (inactive) | 96.4% (inactive) | -1.78% (inactive) | 98.2 | 96.4 | 3.51% (inactive) | 3.09% (inactive)
Cc1cnc(C(=O)NCCc2ccc(S(=O)(=O)NC(=O)NC3CCCCC3)cc2)cn1 | 94% (inactive) | 94.9% (inactive) | 89.3% (inactive) | -16.6% (inactive) | 106 | 89.3 | 1.04% (inactive) | 2% (inactive)
COc1ccc(S(=O)(=O)Nc2cccc(C)n2)c2ccccc12 | 94% (inactive) | 109% (inactive) | 100% (inactive) | 13.8% (inactive) | 86.2 | 100 | -2.08% (inactive) | 4.43% (inactive)

Structure (SMILES) | viability [1] | viability [2] | viability [3] | differential viability (reversal) ([4]; H69AR cells + 2 uM doxorubicin) | viability [4, 7] [%] | viability [4, 8] [%] | inhibition [5] | inhibition [6]
COc1ccccc1N1CCN(C(CNS(=O)(=O)c2cc(F)ccc2F)c2cccnc2)CC1 (stereo not drawn) | 95% (inactive) | 110% (inactive) | 92.8% (inactive) | 2.69% (inactive) | 90.2 | 92.8 | -2.97% (inactive) | 4% (inactive)
CCOC(=O)C1CCN(C(C)=C2C(=O)c3ccccc3C2=O)CC1 | 98% (inactive) | 110% (inactive) | 105% (inactive) | 10.4% (inactive) | 94.6 | 105 | -4.66% (inactive) | 7.26% (inactive)
CC(=O)Nc1ccc(S(=O)(=O)N2CCN(c3cc(C)nc4ccccc34)CC2)cc1 | 103% (inactive) | 96.7% (inactive) | 87.1% (inactive) | 0.84% (inactive) | 86.2 | 87.1 | -5.41% (inactive) | -3.09% (inactive)
COc1ccc(-c2[nH]nc3c2C(c2ccncc2)C(C#N)=C(N)O3)cc1 (stereo not drawn) | 71% (inactive) | 122% (inactive) | 92.2% (inactive) | 2.15% (inactive) | 90 | 92.2 | -5.81% (inactive) | -0.18% (inactive)
Cn1c(C(=O)OC(C(=O)NC2CCCC2)c2cccnc2)cc2sccc21 (stereo not drawn) | 74% (inactive) | 110% (inactive) | 89.1% (inactive) | -3.48% (inactive) | 92.6 | 89.1 | -4.38% (inactive) | 2.91% (inactive)
Cc1cc(=O)n2[nH]c(-c3ccc(Cl)cc3)cc2n1 | 108% (inactive) | 75.8% (inactive) | 99.2% (inactive) | 8.53% (inactive) | 90.7 | 99.2 | -4.66% (inactive) | 5.45% (inactive)
CC(C)CC(NC(=O)OC(C)(C)C)C(=O)NC(C(=O)N1CCCC1C(N)=O)C(C)C (stereo not drawn) (Boc-Leu-Val-Pro-NH2; configuration not given here) | 103% (inactive) | 101% (inactive) | 111% (inactive) | 17.5% (inactive) | 93.8 | 111 | 0.78% (inactive) | -4.1% (inactive)
COc1ccc(OCCN2C(=O)NC(C)(c3ccc(C)cc3)C2=O)cc1 (stereo not drawn) | 119% (inactive) | 101% (inactive) | 91.1% (inactive) | -3.77% (inactive) | 94.9 | 91.1 | 3.15% (inactive) | -4.03% (inactive)
COc1ccc(C(=O)NCCc2nnc(SCc3nc4ccccc4c(=O)[nH]3)n2C)cc1 | 101% (inactive) | 67.3% (inactive) | 83.4% (inactive) | 9.63% (inactive) | 73.8 | 83.4 | -5.89% (inactive) | 2.42% (inactive)
Cc1csc(NC(=O)Nc2cccc(Cl)c2)n1 | 102% (inactive) | 75% (inactive) | 98.6% (inactive) | 8.58% (inactive) | 90 | 98.6 | -3.73% (inactive) | -1.09% (inactive)
CN1CCN(S(=O)(=O)c2ccc(NC(=O)Nc3cccc(Cl)c3)cc2)CC1 | 96% (inactive) | 4.34% (active) | 65% (inactive) | -8.79% (inactive) | 73.8 | 65 | -3.6% (inactive) | 1.31% (inactive)
OC1C=CSc2nc3ccccc3n21 (stereo not drawn) | 83.5% (inactive) | 79% (inactive) | 66.8% (inactive) | -8.25% (inactive) | 75 | 66.8 | -5.68% (inactive) | 1.8% (inactive)
NCc1ccc(S(N)(=O)=O)cc1 | 124% (inactive) | 84.8% (inactive) | 102% (inactive) | 9.47% (inactive) | 92.1 | 102 | -1.43% (inactive) | 6.33% (inactive)
c1n[nH]c(SCCCCSc2ncn[nH]2)n1 | 101% (inactive) | 108% (inactive) | 108% (inactive) | 13.8% (inactive) | 93.9 | 108 | -6.71% (inactive) | 2.91% (inactive)
COc1nc(NCCc2ccc(OC)c(OC)c2)nc(NC(C)(C)CO)n1 | 96% (inactive) | 113% (inactive) | 95.5% (inactive) | 7.75% (inactive) | 87.8 | 95.5 | -3.38% (inactive) | -1.31% (inactive)
Cc1cc(=O)n2nc(N3CCCC(C(=O)N4CCN(C)CC4)C3)sc2n1 (stereo not drawn) | 110% (inactive) | 101% (inactive) | 95.7% (inactive) | 7.05% (inactive) | 88.7 | 95.7 | -5.81% (inactive) | -5.09% (inactive)
CCOc1ccc(-c2nc(N)ncc2-c2ccccc2)c(O)c1 | 136% (inactive) | 95.3% (inactive) | 65.3% (inactive) | -14.3% (inactive) | 79.6 | 65.3 | -5.95% (inactive) | -8.1% (inactive)
O=C(Nc1nonc1NC(=O)C1CCCCC1)C1CCCCC1 | 111% (inactive) | 84.7% (inactive) | 89.9% (inactive) | 3.04% (inactive) | 86.8 | 89.9 | -10% (inactive) | 1.94% (inactive)

— PubChem BioAssay
